Measurements from ChEMBL document CHEMBL3259743, “Highly-selective 4-(1,2,3-triazole)-based P450c17a 17,20-lyase inhibitors” (Bioorg Med Chem Lett, 2014).

How the values were obtained:
Cytochrome P450 3A4 = Cytochrome P450 3A4 (Homo sapiens, UniProt P08684); assay: Inhibition of human hepatocyte microsome CYP3A4 using testosterone as substrate by HPLC/MS/MS method; format: ADME
Outline: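 Pooled human hepatocyte microsome preparation with an NADPH-regenerating system. Product analysed by HPLC/MS/MS. IC50 from a 4-parameter logistic fit of the dose-response data.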

[1] = target: T1, Steroid 17-alpha-hydroxylase/17,20 lyase (Homo sapiens, UniProt P05093); assay: Selectivity ratio of IC50 for human recombinant CYP17 hydroxylase activity to IC50 for human recombinant CYP17 lyase activity
T1 sequence (P05093 whole entry): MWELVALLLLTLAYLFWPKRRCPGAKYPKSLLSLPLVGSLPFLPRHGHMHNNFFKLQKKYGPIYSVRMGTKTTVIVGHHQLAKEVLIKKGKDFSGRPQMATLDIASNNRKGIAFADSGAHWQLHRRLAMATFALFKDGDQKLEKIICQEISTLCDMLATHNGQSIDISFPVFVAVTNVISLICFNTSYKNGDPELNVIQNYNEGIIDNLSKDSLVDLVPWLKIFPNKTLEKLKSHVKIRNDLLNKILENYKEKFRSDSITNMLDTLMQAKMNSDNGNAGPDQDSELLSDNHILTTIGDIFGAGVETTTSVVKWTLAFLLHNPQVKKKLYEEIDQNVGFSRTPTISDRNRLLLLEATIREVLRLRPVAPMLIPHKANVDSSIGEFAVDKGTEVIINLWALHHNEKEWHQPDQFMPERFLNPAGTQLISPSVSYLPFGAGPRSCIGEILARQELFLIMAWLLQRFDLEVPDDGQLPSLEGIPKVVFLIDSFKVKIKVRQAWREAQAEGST
Outline: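 Lyase selectivity expressed as human hydroxylase IC50 divided by human lyase IC50. Both values come from recombinant human CYP17 in a yeast microsome system, with products analysed by HPLC/MS/MS and 4-parameter logistic fitting.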

[2] = target: T1, Steroid 17-alpha-hydroxylase/17,20 lyase; assay: Inhibition of human recombinant CYP17 hydroxylase activity by HPLC/MS/MS method
Outline: (§1)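 Recombinant human CYP17 expressed in a yeast microsome system, run with an NADPH-regenerating system. Hydroxylase and lyase products analysed by HPLC/MS/MS. IC50 from a 4-parameter logistic fit of the dose-response data.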

[3] = system: CYP3A4 versus CYP17 lyase; assay: Selectivity ratio of IC50 for human hepatocyte microsome CYP3A4 to IC50 for human recombinant CYP17 lyase activity; format: ADME, cell-based; conditions: read-out: Ratio IC50
Outline: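 Ratio of human CYP3A4 IC50 (pooled human hepatocyte microsomes) to human CYP17 lyase IC50 (recombinant enzyme, yeast microsomes). Both IC50 values from HPLC/MS/MS product analysis with a 4-parameter logistic fit.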

[4] = target: T1, Steroid 17-alpha-hydroxylase/17,20 lyase; assay: Inhibition of human recombinant CYP17 lyase activity using 17alpha-hydroxypregnenolone as substrate by HPLC/MS/MS method; outline: as §1
[5] = target: T2, Steroid 17-alpha-hydroxylase/17,20 lyase (Rattus norvegicus, UniProt P11715); assay: Inhibition of rat testicular microsome CYP17 lyase activity using 17alpha-hydroxypregnenolone as substrate by HPLC/MS/MS method
T2 sequence (P11715 whole entry): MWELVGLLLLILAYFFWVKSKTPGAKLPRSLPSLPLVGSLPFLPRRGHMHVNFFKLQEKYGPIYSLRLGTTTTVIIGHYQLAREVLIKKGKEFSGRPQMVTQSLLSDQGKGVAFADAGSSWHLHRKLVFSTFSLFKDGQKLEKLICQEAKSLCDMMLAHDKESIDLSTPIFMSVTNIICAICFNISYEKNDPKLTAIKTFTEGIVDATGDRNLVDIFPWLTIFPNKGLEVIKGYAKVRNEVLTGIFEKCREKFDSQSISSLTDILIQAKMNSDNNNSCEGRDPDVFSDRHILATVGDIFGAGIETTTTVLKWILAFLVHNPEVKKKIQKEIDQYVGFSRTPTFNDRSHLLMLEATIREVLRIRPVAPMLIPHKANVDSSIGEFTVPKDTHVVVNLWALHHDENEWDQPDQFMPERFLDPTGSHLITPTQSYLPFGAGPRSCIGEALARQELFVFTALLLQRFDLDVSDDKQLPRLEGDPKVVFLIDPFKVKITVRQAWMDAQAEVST
Outline: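 Rat testicular microsome preparation with an NADPH-regenerating system. Product analysed by HPLC/MS/MS. IC50 taken from a 4-parameter logistic fit of the dose-response data.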

[6] = system: CYP3A4 versus CYP17 lyase; assay: Selectivity ratio of IC50 for human hepatocyte microsome CYP3A4 to IC50 for rat testicular microsome CYP17 lyase activity
[7] = Metabolic stability in human liver microsomes assessed as compound remaining after 60 mins; format: ADME; conditions: read-out: Stability
Outline: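 Incubation in human liver microsomes for 60 min. Read-out is the percentage of parent compound remaining.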

Hamster [8] = assay: Inhibition of CYP17 in gonadally-intact hamster assessed as testosterone level in serum at 50 mg/kg, po after 2 hrs by LC/MS/MS analysis (reference value: 1.98 +/- 0.057 ng/mL); format: functional, Cricetinae
[9] = target: T2, Steroid 17-alpha-hydroxylase/17,20 lyase; assay: Inhibition of rat testicular microsome CYP17 hydroxylase activity by HPLC/MS/MS method
Outline: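 Rat testicular microsomal preparation as the enzyme source, with an NADPH-regenerating system. Reaction product was analysed by HPLC/MS/MS. IC50 was derived from a 4-parameter logistic fit of the dose-response data.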

Hamster [10] = assay: Inhibition of CYP17 in gonadally-intact hamster assessed as progesterone level in serum at 50 mg/kg, po after 2 hrs by LC/MS/MS analysis (reference value: 1.02 +/- 0.05 ng/mL); format: functional, Cricetinae

Chain of Cytochrome P450 3A4 (P08684 whole entry): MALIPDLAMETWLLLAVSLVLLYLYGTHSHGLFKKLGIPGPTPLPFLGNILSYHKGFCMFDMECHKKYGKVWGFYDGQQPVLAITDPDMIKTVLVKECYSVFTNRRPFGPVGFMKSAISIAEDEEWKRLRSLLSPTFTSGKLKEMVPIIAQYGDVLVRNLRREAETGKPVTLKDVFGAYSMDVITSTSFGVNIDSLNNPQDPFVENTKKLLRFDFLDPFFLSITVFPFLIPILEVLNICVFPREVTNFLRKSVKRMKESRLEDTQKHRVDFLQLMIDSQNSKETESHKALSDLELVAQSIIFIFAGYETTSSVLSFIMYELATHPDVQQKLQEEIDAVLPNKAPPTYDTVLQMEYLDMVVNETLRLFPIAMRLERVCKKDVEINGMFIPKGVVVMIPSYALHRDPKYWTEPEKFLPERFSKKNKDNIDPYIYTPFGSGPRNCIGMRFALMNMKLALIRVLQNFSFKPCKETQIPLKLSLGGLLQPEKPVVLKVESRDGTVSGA

| IC50 (Cytochrome P450 3A4) [µM] | IC50 [2] [nM] | IC50 [4] [nM] | IC50 [5] [nM] | Structure (SMILES) | Ratio IC50 [1] | selectivity ratio [3] | also measured |
| --- | --- | --- | --- | --- | --- | --- | --- |
| 81 | 13000 | > 4000 | – | CC(C)C(O)(c1ccc2cc(-c3cccs3)ccc2c1)c1c[nH]nn1 (racemic) | < 3 | < 20 | – |
| 1.8 | – | – | 1600 | COc1cc2ccc(C(O)(c3cc[nH]n3)C(C)C)cc2cc1OC (racemic) | – | – | – |
| 27 | – | – | 430 | COc1cc2ccc(C(O)(c3cn[nH]c3)C(C)C)cc2cc1OC (racemic) | – | – | – |
| 100 | – | – | 7100 | COc1cc2ccc(C(O)(c3nc[nH]n3)C(C)C)cc2cc1OC (racemic) | – | – | – |
| 0.77 | – | – | – | COc1cc2ccc(C(O)(c3cncs3)C(C)C)cc2cc1OC (racemic) | – | – | – |
| 6.5 | – | – | 86 | COc1cc2ccc(C(O)(c3cnco3)C(C)C)cc2cc1OC (racemic) | – | – | – |
| 9.4 | – | – | 4200 | COc1cc2ccc(C(O)(c3cccnc3)C(C)C)cc2cc1OC (racemic) | – | – | – |
| 4.5 | – | – | 60 | COc1cc2ccc(C(O)(c3ccncc3)C(C)C)cc2cc1OC (racemic) | – | – | – |
| 18 | – | – | – | COc1cc2ccc(C(O)(c3ccncn3)C(C)C)cc2cc1OC (racemic) | – | – | – |
| 1.6 | 220 | 50 | 29 | COc1cc2ccc(C(O)(c3c[nH]cn3)C(C)C)cc2cc1OC (racemic) | 4.4 | 32 | Activity (Hamster [8]): 0.3 ng/mL; IC50 [9]: 140 nM; Activity (Hamster [10]): 3.9 ng/mL |
| – | 690 | 170 | – | CC(C)C(O)(c1ccc2cc(OC(F)F)c(OC(F)F)cc2c1)c1c[nH]nn1 (racemic) | – | – | remaining at 1 h [7]: 54% |
| 25 | 3700 | 310 | – | CC(C)C(O)(c1ccc2cc(OCC(F)(F)F)c(OCC(F)(F)F)cc2c1)c1c[nH]nn1 (racemic) | 12 | 80 | – |
| 102 | 13000 | 940 | – | CC(C)C(O)(c1ccc2cc(-c3cnco3)ccc2c1)c1c[nH]nn1 (racemic) | 14 | 110 | – |
| 14 | 74 | 330 | – | CC(C)C(O)(c1ccc2cc(OC(F)F)ccc2c1)c1c[nH]nn1 (racemic) | 0.22 | 42 | – |
| ≥ 195 | 1000 | 570 | – | CC(C)C(O)(c1ccc2cc(OCC(F)(F)F)ccc2c1)c1c[nH]nn1 (racemic) | 1.8 | ≥ 340 | – |
| – | – | – | – | CC(=O)O[C@H]1CC[C@@]2(C)C(=CC[C@@H]3[C@@H]2CC[C@]2(C)C(c4cccnc4)=CC[C@@H]32)C1 [ABIRATERONE ACETATE] | – | – | Activity (Hamster [8]): 0.3 ng/mL; Activity (Hamster [10]): 2.1 ng/mL |
| – | – | – | – | CC(C)[C@](O)(c1ccc2cc(OC(F)F)c(OC(F)F)cc2c1)c1c[nH]nn1 [SEVITERONEL] | – | – | Activity (Hamster [8]): 0.37 ng/mL; Activity (Hamster [10]): 1.2 ng/mL |

| Structure (SMILES) | IC50 (Cytochrome P450 3A4) [µM] | IC50 [2] [nM] | IC50 [4] [nM] | IC50 [5] [nM] | Ratio IC50 [1] | selectivity ratio [3] | also measured |
| --- | --- | --- | --- | --- | --- | --- | --- |
| COc1cc2ccc(C(O)(c3c[nH]nn3)C(C)C)cc2cc1OC (racemic) | 57 | 2300 | 180 | – | 13 | 320 | selectivity ratio [6]: 317; remaining at 1 h [7]: 29% |
